# PMC9660540 (Clinical Cancer Research, 2022)
# Experiment: Causally related adverse events, phase Ia/Ib study in patients with solid tumors
# Format: in vivo, human
# In short: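 Expansion cohorts received nanosuspension at 100 mg once daily. The safety set was all patients given ≥1 dose, classified by the treatment actually received. Treatment was delayed or reduced for grade ≥3 or clinically significant nonhematologic toxicity.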
smiles,measurement,setting,value
Cc1cc(-c2nnc(N)nc2-c2ccc(F)cc2)cc(Cl)n1 [AZD4635],Causally related AE grade ≥3: ALT increased,CRC IO-naïve,0 n (%)
same,Causally related AE grade ≥3: Abdominal pain,CRC IO-naïve,0 n (%)
same,Causally related AE grade ≥3: Anemia,CRC IO-naïve,0 n (%)
same,Causally related AE grade ≥3: Arthralgia,CRC IO-naïve,0 n (%)
same,Causally related AE grade ≥3: Blood creatinine increased,CRC IO-naïve,0 n (%)
same,Causally related AE grade ≥3: CRP increased,CRC IO-naïve,0 n (%)
same,Causally related AE grade ≥3: Dermatitis psoriasiform,CRC IO-naïve,0 n (%)
same,Causally related AE grade ≥3: Diarrhea,CRC IO-naïve,0 n (%)
same,Causally related AE grade ≥3: Dizziness,CRC IO-naïve,0 n (%)
same,Causally related AE grade ≥3: Dyspnea,CRC IO-naïve,0 n (%)
same,Causally related AE grade ≥3: Fatigue,CRC IO-naïve,1 (4.0) n (%)
same,Causally related AE grade ≥3: Headache,CRC IO-naïve,0 n (%)
same,Causally related AE grade ≥3: Hyperglycemia,CRC IO-naïve,0 n (%)
same,Causally related AE grade ≥3: Hypertension,CRC IO-naïve,0 n (%)
same,Causally related AE grade ≥3: Hypophosphatemia,CRC IO-naïve,0 n (%)
same,Causally related AE grade ≥3: Insomnia,CRC IO-naïve,0 n (%)
same,Causally related AE grade ≥3: Lipase increased,CRC IO-naïve,0 n (%)
same,Causally related AE grade ≥3: Lymphocyte count decreased,CRC IO-naïve,0 n (%)
same,Causally related AE grade ≥3: Myositis,CRC IO-naïve,0 n (%)
same,Causally related AE grade ≥3: Nausea,CRC IO-naïve,0 n (%)
same,Causally related AE grade ≥3: Neutrophil count decreased,CRC IO-naïve,0 n (%)
same,Causally related AE grade ≥3: Obliterative bronchiolitis,CRC IO-naïve,0 n (%)
same,Causally related AE grade ≥3: Rash,CRC IO-naïve,0 n (%)
same,Causally related AE grade ≥3: Sudden death,CRC IO-naïve,1 (4.0) n (%)
same,Causally related AE grade ≥3: Type I diabetes mellitus,CRC IO-naïve,0 n (%)
same,Causally related AE grade ≥3: Vomiting,CRC IO-naïve,1 (4.0) n (%)
same,≥Grade 3 causally related AE,CRC IO-naïve,3 (12.0) n (%)
same,Causally related AE grade ≥3: ALT increased,NSCLC Post-IO,0 n (%)
same,Causally related AE grade ≥3: Abdominal pain,NSCLC Post-IO,0 n (%)
same,Causally related AE grade ≥3: Anemia,NSCLC Post-IO,0 n (%)
same,Causally related AE grade ≥3: Arthralgia,NSCLC Post-IO,0 n (%)
same,Causally related AE grade ≥3: Blood creatinine increased,NSCLC Post-IO,0 n (%)
same,Causally related AE grade ≥3: CRP increased,NSCLC Post-IO,0 n (%)
same,Causally related AE grade ≥3: Dermatitis psoriasiform,NSCLC Post-IO,0 n (%)
same,Causally related AE grade ≥3: Diarrhea,NSCLC Post-IO,0 n (%)
same,Causally related AE grade ≥3: Dizziness,NSCLC Post-IO,0 n (%)
same,Causally related AE grade ≥3: Dyspnea,NSCLC Post-IO,0 n (%)
same,Causally related AE grade ≥3: Fatigue,NSCLC Post-IO,1 (5.9) n (%)
same,Causally related AE grade ≥3: Headache,NSCLC Post-IO,0 n (%)
same,Causally related AE grade ≥3: Hyperglycemia,NSCLC Post-IO,0 n (%)
same,Causally related AE grade ≥3: Hypertension,NSCLC Post-IO,0 n (%)
same,Causally related AE grade ≥3: Hypophosphatemia,NSCLC Post-IO,0 n (%)
same,Causally related AE grade ≥3: Insomnia,NSCLC Post-IO,0 n (%)
same,Causally related AE grade ≥3: Lipase increased,NSCLC Post-IO,0 n (%)
same,Causally related AE grade ≥3: Lymphocyte count decreased,NSCLC Post-IO,0 n (%)
same,Causally related AE grade ≥3: Myositis,NSCLC Post-IO,0 n (%)
same,Causally related AE grade ≥3: Nausea,NSCLC Post-IO,0 n (%)
same,Causally related AE grade ≥3: Neutrophil count decreased,NSCLC Post-IO,0 n (%)
same,Causally related AE grade ≥3: Obliterative bronchiolitis,NSCLC Post-IO,0 n (%)
same,Causally related AE grade ≥3: Rash,NSCLC Post-IO,0 n (%)
same,Causally related AE grade ≥3: Sudden death,NSCLC Post-IO,0 n (%)
same,Causally related AE grade ≥3: Type I diabetes mellitus,NSCLC Post-IO,0 n (%)
same,Causally related AE grade ≥3: Vomiting,NSCLC Post-IO,0 n (%)
same,≥Grade 3 causally related AE,NSCLC Post-IO,1 (5.9) n (%)
same,Causally related AE grade ≥3: ALT increased,Other IO-naïve,0 n (%)
same,Causally related AE grade ≥3: Abdominal pain,Other IO-naïve,1 (5.3) n (%)
same,Causally related AE grade ≥3: Anemia,Other IO-naïve,0 n (%)
same,Causally related AE grade ≥3: Arthralgia,Other IO-naïve,0 n (%)
same,Causally related AE grade ≥3: Blood creatinine increased,Other IO-naïve,0 n (%)
same,Causally related AE grade ≥3: CRP increased,Other IO-naïve,0 n (%)
same,Causally related AE grade ≥3: Dermatitis psoriasiform,Other IO-naïve,0 n (%)
same,Causally related AE grade ≥3: Diarrhea,Other IO-naïve,1 (5.3) n (%)
same,Causally related AE grade ≥3: Dizziness,Other IO-naïve,0 n (%)
same,Causally related AE grade ≥3: Dyspnea,Other IO-naïve,0 n (%)
same,Causally related AE grade ≥3: Fatigue,Other IO-naïve,2 (10.5) n (%)
same,Causally related AE grade ≥3: Headache,Other IO-naïve,0 n (%)
same,Causally related AE grade ≥3: Hyperglycemia,Other IO-naïve,0 n (%)
same,Causally related AE grade ≥3: Hypertension,Other IO-naïve,2 (10.5) n (%)
same,Causally related AE grade ≥3: Hypophosphatemia,Other IO-naïve,0 n (%)
same,Causally related AE grade ≥3: Insomnia,Other IO-naïve,0 n (%)
same,Causally related AE grade ≥3: Lipase increased,Other IO-naïve,0 n (%)
same,Causally related AE grade ≥3: Lymphocyte count decreased,Other IO-naïve,0 n (%)
same,Causally related AE grade ≥3: Myositis,Other IO-naïve,0 n (%)
same,Causally related AE grade ≥3: Nausea,Other IO-naïve,0 n (%)
same,Causally related AE grade ≥3: Neutrophil count decreased,Other IO-naïve,0 n (%)
same,Causally related AE grade ≥3: Obliterative bronchiolitis,Other IO-naïve,0 n (%)
same,Causally related AE grade ≥3: Rash,Other IO-naïve,0 n (%)
same,Causally related AE grade ≥3: Sudden death,Other IO-naïve,0 n (%)
same,Causally related AE grade ≥3: Type I diabetes mellitus,Other IO-naïve,0 n (%)
same,Causally related AE grade ≥3: Vomiting,Other IO-naïve,0 n (%)
same,≥Grade 3 causally related AE,Other IO-naïve,5 (26.3) n (%)
same,Causally related AE grade ≥3: ALT increased,Other Post-IO,0 n (%)
same,Causally related AE grade ≥3: Abdominal pain,Other Post-IO,0 n (%)
same,Causally related AE grade ≥3: Anemia,Other Post-IO,1 (4.8) n (%)
same,Causally related AE grade ≥3: Arthralgia,Other Post-IO,0 n (%)
same,Causally related AE grade ≥3: Blood creatinine increased,Other Post-IO,0 n (%)
same,Causally related AE grade ≥3: CRP increased,Other Post-IO,0 n (%)
same,Causally related AE grade ≥3: Dermatitis psoriasiform,Other Post-IO,0 n (%)
same,Causally related AE grade ≥3: Diarrhea,Other Post-IO,0 n (%)
same,Causally related AE grade ≥3: Dizziness,Other Post-IO,0 n (%)
same,Causally related AE grade ≥3: Dyspnea,Other Post-IO,1 (4.8) n (%)
same,Causally related AE grade ≥3: Fatigue,Other Post-IO,1 (4.8) n (%)
same,Causally related AE grade ≥3: Headache,Other Post-IO,0 n (%)
same,Causally related AE grade ≥3: Hyperglycemia,Other Post-IO,0 n (%)
same,Causally related AE grade ≥3: Hypertension,Other Post-IO,0 n (%)
same,Causally related AE grade ≥3: Hypophosphatemia,Other Post-IO,0 n (%)
same,Causally related AE grade ≥3: Insomnia,Other Post-IO,0 n (%)
same,Causally related AE grade ≥3: Lipase increased,Other Post-IO,0 n (%)
same,Causally related AE grade ≥3: Lymphocyte count decreased,Other Post-IO,1 (4.8) n (%)
same,Causally related AE grade ≥3: Myositis,Other Post-IO,0 n (%)
same,Causally related AE grade ≥3: Nausea,Other Post-IO,0 n (%)
same,Causally related AE grade ≥3: Neutrophil count decreased,Other Post-IO,0 n (%)
same,Causally related AE grade ≥3: Obliterative bronchiolitis,Other Post-IO,0 n (%)
same,Causally related AE grade ≥3: Rash,Other Post-IO,0 n (%)
same,Causally related AE grade ≥3: Sudden death,Other Post-IO,0 n (%)
same,Causally related AE grade ≥3: Type I diabetes mellitus,Other Post-IO,0 n (%)
same,Causally related AE grade ≥3: Vomiting,Other Post-IO,0 n (%)
same,≥Grade 3 causally related AE,Other Post-IO,1 (4.8) n (%)
same,Causally related AE grade ≥3: ALT increased,Total,0 n (%)
same,Causally related AE grade ≥3: Abdominal pain,Total,2 (1.4) n (%)
same,Causally related AE grade ≥3: Anemia,Total,4 (2.7) n (%)
same,Causally related AE grade ≥3: Arthralgia,Total,1 (0.7) n (%)
same,Causally related AE grade ≥3: Blood creatinine increased,Total,0 n (%)
same,Causally related AE grade ≥3: CRP increased,Total,1 (0.7) n (%)
same,Causally related AE grade ≥3: Dermatitis psoriasiform,Total,0 n (%)
same,Causally related AE grade ≥3: Diarrhea,Total,1 (0.7) n (%)
same,Causally related AE grade ≥3: Dizziness,Total,0 n (%)
same,Causally related AE grade ≥3: Dyspnea,Total,1 (0.7) n (%)
same,Causally related AE grade ≥3: Fatigue,Total,6 (4.1) n (%)
same,Causally related AE grade ≥3: Headache,Total,1 (0.7) n (%)
same,Causally related AE grade ≥3: Hyperglycemia,Total,0 n (%)
same,Causally related AE grade ≥3: Hypertension,Total,2 (1.4) n (%)
same,Causally related AE grade ≥3: Hypophosphatemia,Total,0 n (%)
same,Causally related AE grade ≥3: Insomnia,Total,1 (0.7) n (%)
same,Causally related AE grade ≥3: Lipase increased,Total,0 n (%)
same,Causally related AE grade ≥3: Lymphocyte count decreased,Total,1 (0.7) n (%)
same,Causally related AE grade ≥3: Myositis,Total,0 n (%)
same,Causally related AE grade ≥3: Nausea,Total,1 (0.7) n (%)
same,Causally related AE grade ≥3: Neutrophil count decreased,Total,0 n (%)
same,Causally related AE grade ≥3: Obliterative bronchiolitis,Total,0 n (%)
same,Causally related AE grade ≥3: Rash,Total,0 n (%)
same,Causally related AE grade ≥3: Sudden death,Total,1 (0.7) n (%)
same,Causally related AE grade ≥3: Type I diabetes mellitus,Total,0 n (%)
same,Causally related AE grade ≥3: Vomiting,Total,2 (1.4) n (%)
same,≥Grade 3 causally related AE,Total,19 (12.9) n (%)
same,"Treatment-related AEs of grade 3 or greater severity, patients",all tumor cohorts,12.9%
same,Causally related AE grade ≥3: ALT increased,mCRPC IO-naïve,0 n (%)
same,Causally related AE grade ≥3: Abdominal pain,mCRPC IO-naïve,1 (1.5) n (%)
same,Causally related AE grade ≥3: Anemia,mCRPC IO-naïve,3 (4.6) n (%)
same,Causally related AE grade ≥3: Arthralgia,mCRPC IO-naïve,1 (1.5) n (%)
same,Causally related AE grade ≥3: Blood creatinine increased,mCRPC IO-naïve,0 n (%)
same,Causally related AE grade ≥3: CRP increased,mCRPC IO-naïve,1 (1.5) n (%)
same,Causally related AE grade ≥3: Dermatitis psoriasiform,mCRPC IO-naïve,0 n (%)
same,Causally related AE grade ≥3: Diarrhea,mCRPC IO-naïve,0 n (%)
same,Causally related AE grade ≥3: Dizziness,mCRPC IO-naïve,0 n (%)
same,Causally related AE grade ≥3: Dyspnea,mCRPC IO-naïve,0 n (%)
same,Causally related AE grade ≥3: Fatigue,mCRPC IO-naïve,1 (1.5) n (%)
same,Causally related AE grade ≥3: Headache,mCRPC IO-naïve,1 (1.5) n (%)
same,Causally related AE grade ≥3: Hyperglycemia,mCRPC IO-naïve,0 n (%)
same,Causally related AE grade ≥3: Hypertension,mCRPC IO-naïve,0 n (%)
same,Causally related AE grade ≥3: Hypophosphatemia,mCRPC IO-naïve,0 n (%)
same,Causally related AE grade ≥3: Insomnia,mCRPC IO-naïve,1 (1.5) n (%)
same,Causally related AE grade ≥3: Lipase increased,mCRPC IO-naïve,0 n (%)
same,Causally related AE grade ≥3: Lymphocyte count decreased,mCRPC IO-naïve,0 n (%)
same,Causally related AE grade ≥3: Myositis,mCRPC IO-naïve,0 n (%)
same,Causally related AE grade ≥3: Nausea,mCRPC IO-naïve,1 (1.5) n (%)
same,Causally related AE grade ≥3: Neutrophil count decreased,mCRPC IO-naïve,0 n (%)
same,Causally related AE grade ≥3: Obliterative bronchiolitis,mCRPC IO-naïve,0 n (%)
same,Causally related AE grade ≥3: Rash,mCRPC IO-naïve,0 n (%)
same,Causally related AE grade ≥3: Sudden death,mCRPC IO-naïve,0 n (%)
same,Causally related AE grade ≥3: Type I diabetes mellitus,mCRPC IO-naïve,0 n (%)
same,Causally related AE grade ≥3: Vomiting,mCRPC IO-naïve,1 (1.5) n (%)
same,≥Grade 3 causally related AE,mCRPC IO-naïve,9 (13.8) n (%)
same,Tolerability,"monotherapy and in combination with durvalumab, all patients",well tolerated
